Source: ChEMBL document CHEMBL3272242, “Sulfamylurea hypoglycemic agents. 6. High-potency derivatives” (J Med Chem, 1976)
Active and inactive are the calls of the source. No cut-off for these calls is given here.

How the values were obtained:
Rattus norvegicus [1] = assay: Hypoglycemic activity in 18 to 24 hrs-fasted rat assessed as reduction in blood glucose at 1 mg/kg, ip measured after 1 hr relative to saline-treated control; format: functional; set-up: scale not given: the % may be the effect or the level left; conditions: route intraperitoneal
Summary of the method: (§1)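 Unanesthetized male Charles River rats (200–250 g), fasted 18–24 h, in groups of five or six. Single ip dose. Tail-vein blood drawn before dosing and 1 h after. Glucose measured by ferricyanide reduction micromethod on an autoanalyzer. Value is the percent fall in blood glucose at 1 h versus a saline-treated control group. Significance levels are p < 0.05, 0.01 and 0.001.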

Rattus norvegicus [2] = assay: Hypoglycemic activity in 18 to 24 hrs-fasted rat assessed as reduction in blood glucose at 5 mg/kg, ip measured after 1 hr relative to saline-treated control; format: functional; set-up: scale not given: the % may be the effect or the level left; conditions: route intraperitoneal; summary of the method: as §1
Rattus norvegicus [3] = assay: Hypoglycemic activity in 18 to 24 hrs-fasted rat assessed as reduction in blood glucose at 25 mg/kg, ip measured after 1 hr relative to saline-treated control; format: functional; set-up: scale not given: the % may be the effect or the level left; conditions: route intraperitoneal; summary of the method: as §1
Rattus norvegicus [4] = assay: Hypoglycemic activity in 18 to 24 hrs-fasted rat assessed as reduction in blood glucose at 15 mg/kg, ip measured after 1 hr relative to saline-treated control; format: functional; set-up: scale not given: the % may be the effect or the level left; conditions: route intraperitoneal; summary of the method: as §1
Rattus norvegicus [5] = assay: Hypoglycemic activity in 18 to 24 hrs-fasted rat assessed as reduction in blood glucose at 0.5 mg/kg, ip measured after 1 hr relative to saline-treated control; format: functional, organism-based; set-up: dose 0.5 mg/kg; summary of the method: as §1
Rattus norvegicus [6] = assay: Hypoglycemic activity in 18 to 24 hrs-fasted rat assessed as reduction in blood glucose at 100 mg/kg, ip measured after 1 hr relative to saline-treated control; format: functional; set-up: scale not given: the % may be the effect or the level left; conditions: route intraperitoneal; summary of the method: as §1
Homo sapiens = species on record: Homo sapiens; assay: Toxicity in maturity-onset diabetic patient; format: organism-based; conditions: in vivo
Rattus norvegicus [7] = assay: Hypoglycemic activity in 18 to 24 hrs-fasted rat assessed as reduction in blood glucose at 50 mg/kg, ip measured after 1 hr relative to saline-treated control; format: functional; set-up: scale not given: the % may be the effect or the level left; conditions: route intraperitoneal; summary of the method: as §1

| Compound | Activity (Rattus norvegicus [1]) | Activity (Rattus norvegicus [2]) | Activity (Rattus norvegicus [4]) | other results |
| --- | --- | --- | --- | --- |
| COc1ccc(Cl)cc1C(=O)NCCC1CCN(S(=O)(=O)NC(=O)NC2CCCCC2)CC1 | 39% | 25% | – | – |
| CCCNC(=O)NS(=O)(=O)N1CCC(CCNC(=O)c2cc(Cl)ccc2OC)CC1 | 24% | 11% | – | Activity (Rattus norvegicus [3]): 41% |
| Cn1cc(C(=O)NCCC2CCN(S(=O)(=O)NC(=O)NC3CCCCC3)CC2)c(=O)n(C)c1=O | – | – | 15% | – |
| CSc1ccc(C(F)(F)F)cc1C(=O)NCCC1CCN(S(=O)(=O)NC(=O)NC2CCCCC2)CC1 | – | – | 24% | – |
| COc1ncccc1C(=O)NCCC1CCN(S(=O)(=O)NC(=O)NC2CCCCC2)CC1 | 22% | 33% | 35% | – |
| O=C(NC1CCCCC1)NS(=O)(=O)N1CCC(CCNC(=O)c2nsc3ccccc23)CC1 | – | – | 17% | – |
| O=C(NC1CCCCC1)NS(=O)(=O)N1CCC(CCNC(=O)c2ccc3c(c2)OCO3)CC1 | – | – | 17% | – |
| O=C(NC1CCCCC1)NS(=O)(=O)N1CCC(CCNC(=O)c2cccc3cccnc23)CC1 | 29% | 37% | – | – |
| O.O=C(NC1CCCCC1)NS(=O)(=O)N1CCC(CCNC(=O)c2cc(Cl)cc3cccnc23)CC1 | 17% | 52% | – | Activity (Rattus norvegicus [5]): inactive |
| O=C(NC1CCCCC1)NS(=O)(=O)N1CCC(CCNC(=O)c2cccc3c2OCCO3)CC1 | – | 34% | 42% | – |
| CCCNC(=O)NS(=O)(=O)N1CCC(CCNC(=O)c2cccc3c2OCCO3)CC1 | – | – | 25% | – |
| O=C(NC[C@@H]1C[C@@H]2C=C[C@@H]1C2)NS(=O)(=O)N1CCC(CCNC(=O)c2cccc3c2OCCO3)CC1 | – | 11% | 40% | – |
| COc1ncccc1C(=O)NCCC1CCN(S(=O)(=O)NC(=O)NC23CC4CC(CC(C4)C2)C3)CC1 | 12% | 25% | – | – |
| O=C(NC1CCCCC1)NS(=O)(=O)N1CCCCC1 | – | – | 19% | Activity (Rattus norvegicus [6]): 34% |
| COc1ccc(Cl)cc1C(=O)NCCC1CCN(S(=O)(=O)NC(=O)NC[C@@H]2C[C@@H]3C=C[C@@H]2C3)CC1 (relative stereo) | 27% | 37% | – | – |
| CC(=O)NCCC1CCN(S(=O)(=O)NC(=O)NC[C@@H]2C[C@@H]3C=C[C@@H]2C3)CC1 (relative stereo) | – | 18% | 25% | – |
| O=C(NC[C@@H]1C[C@@H]2C=C[C@@H]1C2)NS(=O)(=O)N1CCC(CCNC(=O)c2cnsc2)CC1 (relative stereo) | – | – | 14% | – |
| Cc1ncsc1C(=O)NCCC1CCN(S(=O)(=O)NC(=O)NC[C@@H]2C[C@@H]3C=C[C@@H]2C3)CC1 (relative stereo) | – | 11% | 25% | – |
| O=C(NC[C@@H]1C[C@@H]2C=C[C@@H]1C2)NS(=O)(=O)N1CCC(CCNC(=O)c2cscn2)CC1 (relative stereo) | – | – | 37% | – |

| Compound | Activity (Rattus norvegicus [1]) | Activity (Rattus norvegicus [2]) | Activity (Rattus norvegicus [4]) | other results |
| --- | --- | --- | --- | --- |
| COc1ccc(C(=O)NCCC2CCN(S(=O)(=O)NC(=O)NC[C@@H]3C[C@@H]4C=C[C@@H]3C4)CC2)cn1 (relative stereo) | – | 11% | 32% | – |
| O=C(NC[C@@H]1C[C@@H]2C=C[C@@H]1C2)NS(=O)(=O)N1CCC(CCNC(=O)c2cc(Cl)ccn2)CC1 (relative stereo) | 16% | 32% | 46% | – |
| O=C(NC[C@@H]1C[C@@H]2C=C[C@@H]1C2)NS(=O)(=O)N1CCC(CCNC(=O)c2cnccc2Cl)CC1 (relative stereo) | – | – | 12% | – |
| COc1ncc(Cl)cc1C(=O)NCCC1CCN(S(=O)(=O)NC(=O)NC[C@@H]2C[C@@H]3C=C[C@@H]2C3)CC1.O (relative stereo) | 20% | – | – | Activity (Rattus norvegicus [5]): inactive |
| Cn1cccc(C(=O)NCCC2CCN(S(=O)(=O)NC(=O)NC[C@@H]3C[C@@H]4C=C[C@@H]3C4)CC2)c1=O (relative stereo) | 19% | – | 40% | – |
| O=C(NC[C@@H]1C[C@@H]2CC[C@@H]1O2)NS(=O)(=O)N1CCC(CCNC(=O)C2Oc3ccccc3O2)CC1 (relative stereo) | – | 15% | 38% | – |
| O.O=C(NC[C@@H]1C[C@@H]2C=C[C@@H]1C2)NS(=O)(=O)N1CCC(CCNC(=O)c2nc3ccccc3s2)CC1 (relative stereo) | 14% | 24% | 34% | – |
| CC#N.O=C(NC[C@@H]1C[C@@H]2CC[C@@H]1O2)NS(=O)(=O)N1CCC(CCNC(=O)c2nc3ccccc3s2)CC1 (relative stereo) | – | – | 30% | – |
| O.O=C(NC[C@@H]1C[C@@H]2C=C[C@@H]1C2)NS(=O)(=O)N1CCC(CCNC(=O)c2cccc3cccnc23)CC1 (relative stereo) | 32% | 34% | – | – |
| O.O=C(NC[C@@H]1C[C@@H]2C=C[C@@H]1C2)NS(=O)(=O)N1CCC(CCNC(=O)c2cc(Cl)cc3cccnc23)CC1 (relative stereo) | 16% | 35% | – | Activity (Rattus norvegicus [5]): inactive |
| O=C(NC[C@@H]1C[C@@H]2CC[C@@H]1O2)NS(=O)(=O)N1CCC(CCNC(=O)c2cccc3c2OCCO3)CC1 (relative stereo) | – | 15% | 13% | – |
| COc1ncccc1C(=O)NCCC1CCN(S(=O)(=O)NC(=O)NC[C@@H]2C[C@@H]3C=C[C@@H]2C3)CC1 (relative stereo) | 25% | 32% | – | Activity (Homo sapiens): Non-toxic |
| COc1ncccc1C(=O)NCCC1CCN(S(=O)(=O)NC(=O)NC[C@@H]2C[C@@H]3CC[C@@H]2C3)CC1 (relative stereo) | – | 35% | – | – |
| Cn1cc(C(=O)NCCC2CCN(S(=O)(=O)NC(=O)NC[C@@H]3C[C@@H]4C=C[C@@H]3C4)CC2)c(=O)n(C)c1=O (relative stereo) | 12% | 23% | 32% | – |
| Cn1cc(C(=O)NCCC2CCN(S(=O)(=O)NC(=O)NC[C@@H]3C[C@@H]4CC[C@@H]3C4)CC2)c(=O)n(C)c1=O.O (relative stereo) | – | 22% | – | – |
| CCCn1cc(C(=O)NCCC2CCN(S(=O)(=O)NC(=O)NC[C@@H]3C[C@@H]4C=C[C@@H]3C4)CC2)c(=O)n(CC)c1=O.O (relative stereo) | – | 19% | – | – |
| CCCCn1cc(C(=O)NCCC2CCN(S(=O)(=O)NC(=O)NC[C@@H]3C[C@@H]4C=C[C@@H]3C4)CC2)c(=O)n(CCCC)c1=O (relative stereo) | – | 12% | – | – |
| CCCNC(=O)NS(=O)(=O)c1ccc(Cl)cc1 [CHLORPROPAMIDE] | – | 10% | 18% | Activity (Rattus norvegicus [7]): 46% |
